In ChEMBL document CHEMBL1156948, “Statistical molecular design of a focused salicylidene acylhydrazide library and multivariate QSAR of inhibition of type III secretion in the Gram-negative bacterium Yersinia” (Bioorg Med Chem, 2010):
The source made the active and inactive calls. No rule for the calls is given here.

How the values were obtained:
[1] = test system: Yersinia pseudotuberculosis YPIII; assay: Inhibition of T3S in Yersinia pseudotuberculosis YPIII expressing yopE-luxAB at 200 uM after 3 hrs by luciferase reporter gene assay
Method in brief: (§1)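 Strain YPIII pIB102 (yopE-luxAB) grown overnight at room temperature in BHI with 5 mM EGTA and 20 mM MgCl2 (calcium depletion), adjusted to OD600 0.088–0.095. Compound added from DMSO at 1.56–200 µM final (eight concentrations). Shaken 1 h at room temperature, then 2 h at 37 °C. Decanal added and light emission read immediately. Triplicates, repeated at least three times.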

[2] = test system: Yersinia pseudotuberculosis YPIII; assay: Inhibition of T3S in Yersinia pseudotuberculosis YPIII expressing yopE-luxAB at 25 uM after 3 hrs by luciferase reporter gene assay; method in brief: as §1
Escherichia coli [3] = assay: Antibacterial activity against Escherichia coli DH5[alpha] at 100 uM after 23 hrs by broth dilution assay; type: functional, organism-based
Method in brief: (§2)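 Overnight LB culture of E. coli DH5α grown at 37 °C, diluted to OD600 0.1 in LB with 2.5 mM CaCl2; compound added from DMSO stock to final 50 or 100 µM. Incubated at 37 °C with absorbance at 595 nm followed over 23 h.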

[4] = test system: Yersinia pseudotuberculosis YPIII; assay: Inhibition of T3S in Yersinia pseudotuberculosis YPIII expressing yopE-luxAB at 3.13 uM after 3 hrs by luciferase reporter gene assay; method in brief: as §1
[5] = test system: Yersinia pseudotuberculosis YPIII; assay: Inhibition of T3S in Yersinia pseudotuberculosis YPIII expressing yopE-luxAB at 6.25 uM after 3 hrs by luciferase reporter gene assay; method in brief: as §1
[6] = test system: Yersinia pseudotuberculosis YPIII; assay: Inhibition of T3S in Yersinia pseudotuberculosis YPIII expressing yopE-luxAB at 50 uM after 3 hrs by luciferase reporter gene assay; method in brief: as §1
Escherichia coli [7] = assay: Antibacterial activity against Escherichia coli DH5[alpha] at 50 uM after 23 hrs by broth dilution assay; type: functional, organism-based; method in brief: as §2
[8] = test system: Yersinia pseudotuberculosis; assay: Antibacterial activity against Yersinia pseudotuberculosis expressing pIB102 at 100 uM after 23 hrs by broth dilution assay; type: functional, organism-based
Method in brief: (§3)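 Wild-type pIB102 grown overnight in LB at room temperature, diluted to OD600 = 0.1 in LB with 2.5 mM CaCl2. Compound added from DMSO stock to final 50 and 100 µM. Incubated at 37 °C with absorbance at 595 nm read over 23 h.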

[9] = test system: Yersinia pseudotuberculosis; assay: Antibacterial activity against Yersinia pseudotuberculosis expressing pIB102 at 50 uM after 23 hrs by broth dilution assay; type: functional, organism-based; method in brief: as §3
[10] = test system: Yersinia pseudotuberculosis YPIII; assay: Inhibition of T3S in Yersinia pseudotuberculosis YPIII expressing yopE-luxAB at 100 uM after 3 hrs by luciferase reporter gene assay; method in brief: as §1
[11] = test system: Yersinia pseudotuberculosis YPIII; assay: Inhibition of T3S in Yersinia pseudotuberculosis YPIII expressing yopE-luxAB at 12.5 uM after 3 hrs by luciferase reporter gene assay; method in brief: as §1
[12] = test system: Yersinia pseudotuberculosis YPIII; assay: Inhibition of T3S in Yersinia pseudotuberculosis YPIII expressing yopE-luxAB at 1.56 uM after 3 hrs by luciferase reporter gene assay; method in brief: as §1

O=C(N/N=C/c1cc([N+](=O)[O-])cc([N+](=O)[O-])c1O)c1ccc(Br)cc1
inhibition [1]: 18% | inhibition [2]: 19% | Activity (Escherichia coli [3]): inactive | inhibition [4]: -6% | inhibition [5]: 9% | inhibition [6]: 22% | Activity (Escherichia coli [7]): inactive | Activity [8]: inactive | Activity [9]: inactive | inhibition [10]: 22% | inhibition [11]: 12%

CC(C)(C)c1cc(/C=N/NC(=O)COc2ccc([N+](=O)[O-])cc2)c(O)c(C(C)(C)C)c1
inhibition [1]: 4% | inhibition [2]: 12% | Activity (Escherichia coli [3]): inactive | inhibition [4]: -2% | inhibition [5]: 7% | inhibition [6]: 18% | Activity (Escherichia coli [7]): inactive | Activity [8]: inactive | Activity [9]: inactive | inhibition [10]: 18% | inhibition [11]: 14%

CC(C)(C)c1ccc(O)c(/C=N/NC(=O)CC23CC4CC(CC(C4)C2)C3)c1
inhibition [1]: -1% | inhibition [2]: 17% | Activity (Escherichia coli [3]): inactive | inhibition [4]: 3% | inhibition [5]: 10% | inhibition [6]: 10% | inhibition [12]: -6% | Activity (Escherichia coli [7]): inactive | Activity [8]: inactive | Activity [9]: inactive | inhibition [10]: 17% | inhibition [11]: 13%

O=C(N/N=C/c1ccc(O)c(O)c1O)c1ccccc1[N+](=O)[O-]
inhibition [1]: 96% | inhibition [2]: 22% | Activity (Escherichia coli [3]): inactive | inhibition [4]: 5% | inhibition [5]: 16% | inhibition [6]: 36% | inhibition [12]: -8% | Activity (Escherichia coli [7]): inactive | Activity [8]: inactive | Activity [9]: inactive | inhibition [10]: 74% | inhibition [11]: 20%

COc1ccc(/C=N/NC(=O)C(N)=O)c(O)c1
inhibition [1]: 97% | inhibition [2]: 13% | Activity (Escherichia coli [3]): inactive | inhibition [4]: -6% | inhibition [5]: 4% | inhibition [6]: 73% | Activity (Escherichia coli [7]): inactive | Activity [8]: inactive | Activity [9]: inactive | inhibition [10]: 94% | inhibition [11]: 8%

COc1ccc(C(=O)N/N=C/c2cc(F)cc(Cl)c2O)cc1OC
inhibition [1]: 64% | inhibition [2]: 10% | Activity (Escherichia coli [3]): inactive | inhibition [5]: 6% | inhibition [6]: 38% | inhibition [12]: -10% | Activity (Escherichia coli [7]): inactive | Activity [8]: inactive | Activity [9]: inactive | inhibition [10]: 56% | inhibition [11]: 0%

O=C(COc1ccc(F)cc1)N/N=C/c1cc(I)cc(I)c1O
inhibition [1]: 44% | inhibition [2]: 21% | Activity (Escherichia coli [3]): inactive | inhibition [4]: 0% | inhibition [5]: 15% | inhibition [6]: 30% | Activity (Escherichia coli [7]): inactive | Activity [8]: inactive | Activity [9]: inactive | inhibition [10]: 36% | inhibition [11]: 18%

COc1cccc(C(=O)N/N=C/c2cc(C(C)(C)C)cc(C(C)(C)C)c2O)c1
inhibition [1]: 11% | inhibition [2]: 14% | Activity (Escherichia coli [3]): inactive | inhibition [4]: 4% | inhibition [5]: 7% | inhibition [6]: 23% | Activity (Escherichia coli [7]): inactive | Activity [8]: inactive | Activity [9]: inactive | inhibition [10]: 21% | inhibition [11]: 13%

COc1cc(Br)cc(/C=N/NC(=O)c2sc3ccccc3c2Cl)c1O
inhibition [1]: 39% | inhibition [2]: 23% | Activity (Escherichia coli [3]): inactive | inhibition [4]: 10% | inhibition [5]: 12% | inhibition [6]: 34% | inhibition [12]: -6% | Activity (Escherichia coli [7]): inactive | Activity [8]: inactive | Activity [9]: inactive | inhibition [10]: 40% | inhibition [11]: 20%

COc1ccc(C(=O)N/N=C/c2cc(I)cc(I)c2O)cc1OC
inhibition [1]: 40% | inhibition [2]: 30% | Activity (Escherichia coli [3]): inactive | inhibition [4]: 4% | inhibition [5]: 19% | inhibition [6]: 24% | Activity (Escherichia coli [7]): inactive | Activity [8]: inactive | Activity [9]: inactive | inhibition [10]: 33% | inhibition [11]: 23%

CCN(CC)c1ccc(/C=N/NC(=O)COc2ccc(F)cc2)c(O)c1
inhibition [1]: 50% | inhibition [2]: 35% | Activity (Escherichia coli [3]): inactive | inhibition [4]: 11% | inhibition [5]: 17% | inhibition [6]: 54% | Activity (Escherichia coli [7]): inactive | Activity [8]: inactive | Activity [9]: inactive | inhibition [10]: 58% | inhibition [11]: 23%

O=C(CCc1ccc(O)cc1)N/N=C/c1c(O)cc(O)cc1O
inhibition [1]: 46% | inhibition [2]: 25% | Activity (Escherichia coli [3]): inactive | inhibition [4]: 18% | inhibition [5]: 20% | inhibition [6]: 29% | Activity (Escherichia coli [7]): inactive | Activity [8]: inactive | Activity [9]: inactive | inhibition [10]: 36% | inhibition [11]: 23%

O=C(CC12CC3CC(CC(C3)C1)C2)N/N=C/c1cc([N+](=O)[O-])cc([N+](=O)[O-])c1O
inhibition [1]: 13% | inhibition [2]: 6% | Activity (Escherichia coli [3]): inactive | inhibition [4]: -5% | inhibition [5]: 1% | inhibition [6]: 18% | Activity (Escherichia coli [7]): inactive | Activity [8]: inactive | Activity [9]: inactive | inhibition [10]: 20% | inhibition [11]: 10%

Cc1nnsc1C(=O)N/N=C/c1cc(F)cc(Cl)c1O
Activity (Escherichia coli [3]): inactive | Activity (Escherichia coli [7]): inactive

COc1cccc(/C=N/NC(=O)c2cc(OC)c(OC)c(OC)c2)c1O
inhibition [1]: 68% | inhibition [2]: 20% | Activity (Escherichia coli [3]): inactive | inhibition [4]: 14% | inhibition [5]: 17% | inhibition [6]: 43% | Activity (Escherichia coli [7]): inactive | Activity [8]: inactive | Activity [9]: inactive | inhibition [10]: 65% | inhibition [11]: 15%

COc1cc([N+](=O)[O-])cc(/C=N/NC(=O)c2ccncc2)c1O
inhibition [1]: 51% | inhibition [2]: 28% | Activity (Escherichia coli [3]): inactive | inhibition [4]: 8% | inhibition [5]: 16% | inhibition [6]: 35% | Activity (Escherichia coli [7]): inactive | Activity [8]: inactive | Activity [9]: inactive | inhibition [10]: 42% | inhibition [11]: 21%

COc1ccc(Br)c(C(=O)N/N=C/c2ccc(Cl)cc2O)c1
inhibition [1]: 58% | inhibition [2]: 31% | Activity (Escherichia coli [3]): inactive | inhibition [4]: 14% | inhibition [5]: 10% | inhibition [6]: 36% | Activity (Escherichia coli [7]): inactive | Activity [8]: inactive | Activity [9]: inactive | inhibition [10]: 49% | inhibition [11]: 25%

COc1cc(/C=N/NC(=O)COc2ccc([N+](=O)[O-])cc2)c(O)c(OC)c1
inhibition [1]: -2% | inhibition [2]: 18% | Activity (Escherichia coli [3]): inactive | inhibition [4]: -1% | inhibition [5]: 13% | inhibition [6]: 16% | Activity (Escherichia coli [7]): inactive | Activity [8]: inactive | Activity [9]: inactive | inhibition [10]: 14% | inhibition [11]: 14%

COc1cc(Br)cc(/C=N/NC(=O)C(N)=O)c1O
inhibition [1]: 78% | inhibition [2]: 10% | Activity (Escherichia coli [3]): inactive | inhibition [4]: -4% | inhibition [5]: 1% | inhibition [6]: 9% | Activity (Escherichia coli [7]): inactive | Activity [8]: inactive | Activity [9]: inactive | inhibition [10]: 47% | inhibition [11]: 8%
